# Source: PubChem BioAssay
# Insulin prom act – TRM-6 insulin promoter activation; activation, % at 2 µM; TRM-6 cells (human fetal islet line), insulin promoter eGFP reporter, imaging; plate-scaled: unstimulated 0, stimulated control 100; AID 1296; hit rate 0.81% among 130,000;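 active means activation at 2 µM above a set limit, confirmed on inspection of the cell images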;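 further: share of cells whose green reporter signal exceeds an intensity cutoff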
#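 Test system: TRM-6 insulin promoter–eGFP reporter cells / Quantity: 1,000 cells per well / Reagent: tamoxifen inducer, 0.75 µM, in seeding medium / Compound dosing: 2 µM final, single concentration / Schedule: overnight tamoxifen, then two-day compound incubation at 37 °C / Measured by: automated fluorescence imaging of paraformaldehyde-fixed, Hoechst-counterstained cells, green channel / Read-out: percent activation from GFP-positive cell fraction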
# * marks the source's active call; other numbers are inactive results. Many of the other results were omitted from the sample, so hits are more common in it than they were.
SMILES,Insulin prom act
CC(C)CC(C(=O)NC(C)(C)C)N(CC1CCCO1)C(=O)c1snc(C(N)=O)c1N (stereo not drawn),133
CCN(CC)c1ccc(C2NC(=O)NC(C)=C2C(=O)Nc2ccccc2)cc1 (stereo not drawn),109
CCC(CC)C(=O)N1CCN(Cc2nc3ccccc3c(=O)[nH]2)CC1,-10
Fc1ccc(C(c2nnnn2Cc2ccco2)N2CCN(C3CCCCC3)CC2)cc1 (stereo not drawn),89*
COc1cc(C(=O)Oc2cc(C)cc(C)c2)cc(OC)c1OC,607*
CCCCn1c(/N=C/c2ccc3c(c2)OCO3)nc2ccccc21,81*
C=CCNC(=S)N1CCC(C(=O)c2ccc(OC)cc2)CC1,3
CC1CCCC(C)N1C(=O)C1CCCCC1 (stereo not drawn),-7
O=C(c1ccc(S(=O)(=O)c2ccccc2)cc1)N1CCc2ccccc2C1,6
O=C(O)CCc1ccc(-c2cccs2)n1CC1CCCO1 (stereo not drawn),133
O=C(NCCCn1ccnc1)C(=O)NCC1OCCCN1S(=O)(=O)c1ccccc1 (stereo not drawn),0
CCOC(=O)CSc1ncc(-c2ccc([N+](=O)[O-])cc2)[nH]1,-3
COc1ccc(C(=O)Cc2nnc(C)s2)cc1,7
CC1CCN(Cc2c(O)ccc3c2O/C(=C\c2ccco2)C3=O)CC1,486*
C#CCn1c(S(=O)(=O)Cc2ccc(OC)cc2)nc(-c2ccccc2)c1-c1ccccc1,0
O=[N+]([O-])c1ccc(Cc2nnc(-c3ccccc3Cl)o2)cc1,344*
O=C(COC(=O)CNC(=O)c1ccccc1F)Nc1cccc(S(=O)(=O)N2CCCCCC2)c1,114
CCN(CC)C(=O)Cn1cc(C(=O)C(=O)N2CC=C(c3ccccc3)CC2)c2ccccc21,154
CC(=O)Nc1ccc(N(C(=O)CNC(=O)c2cccs2)C(C(=O)NC(C)(C)C)c2ccccc2)cc1 (stereo not drawn),5
CCCCNc1c(N)n(CCCC)c(=O)[nH]c1=O,-9
Cc1ccc2c(c1)c(C)c(C)n2CC(O)CN1CCOCC1 (stereo not drawn),533*
CCOC(=O)c1sc(=S)n(-c2ccccc2)c1N(C(C)=O)C(C)=O,147
Cc1[nH]n2c(=O)c3c(nc2c1-c1ccccc1)CCC3,-83
O=C(NC1CCCc2ccccc21)C1CCN(S(=O)(=O)c2ccccc2F)CC1 (stereo not drawn),0
S=C(Nc1ccccc1)N1CCCCCCC1,7
SMILES,Insulin prom act
COc1ccc(CNC(=O)CSc2ncnc3ccccc23)cc1OC,-9
COc1ccc(N=Cc2sc(O)c3ccccc23)cc1,0
CCCCOc1ccc(C2C(C(=O)c3ccc(C)o3)=C(O)C(=O)N2CC2CCCO2)cc1 (stereo not drawn),8
CC(=O)Nc1ccc(OCC(O)CN2C(C)(C)CC(O)CC2(C)C)cc1 (stereo not drawn),3
Cc1ccc(S(=O)(=O)N2CCC[C@H]2C(=O)OC(C)C(=O)Nc2ncc(Cl)cc2Cl)cc1 (stereo partly drawn),-3
CCOC(=O)c1ccc(NC(=S)N2CCSC2c2ccc(Br)cc2)cc1 (stereo not drawn),-3
CCn1cc(C(=O)NCCc2ccccc2)c(=O)c2cc(S(=O)(=O)N3CCCC3)ccc21,0
O=C(Cn1cccc1C(=O)c1ccccc1)NCCC1=CCCCC1,0
N=c1n(Cc2ccccc2)c2ccccc2n1CC(O)c1ccco1 (stereo not drawn),0
Cc1ccc(C(=O)COC(=O)CNC(=O)C(c2ccccc2)c2ccccc2)cc1[N+](=O)[O-],7
CSCc1ccc(C(=O)Nc2ccc(C(N)=O)cc2)cc1,6
N#C/C(=C\c1sc(N2CCOCC2)nc1-c1ccccc1)C(=O)Nc1cccc2ccccc12,223*
Cc1cccc(C)c1N1CC(=O)N(c2c(C)cccc2C)CC1=O,8
Cc1c(Cl)c(-c2n[nH]c(=S)n2Cc2ccco2)nn1C,8
C=CCc1c(C)[nH]c(=O)[nH]c1=O,-78
O=C(OCCN(C1=NS(=O)(=O)c2ccccc21)c1ccccc1Cl)c1ccc(Cl)cc1,-6
CC1=C(C(=O)OC(C)C)C(c2cn(-c3ccccc3)nc2-c2cccs2)NC(=O)N1 (stereo not drawn),-7
Nc1c(C(=O)Nc2ccccc2)sc2nc(-c3ccco3)ccc12,-80
CC(C)C(C(=O)NCC1CCCO1)N(Cc1ccco1)C(=O)CNS(=O)(=O)c1ccc(F)cc1 (stereo not drawn),109
C/C(=N/N=C1/NC(=O)CC(C(=O)Nc2ccccc2)S1)c1cccs1 (stereo not drawn),3
O=C(CN1C(=O)c2cccc3cccc1c23)N1CCN(Cc2ccc3c(c2)OCO3)CC1,500*
CCN1CCCc2cc(CN(CCN3CCOCC3)C(=S)Nc3ccc(OC)c(OC)c3)ccc21,425*
CCOc1ccc(N(CC(=O)Nc2ccccc2C(=O)N2CCOCC2)S(=O)(=O)c2ccc(F)cc2)cc1,3
COc1ccc(NC(=O)C2CCCN2S(=O)(=O)c2ccc(C)cc2)cc1 (stereo not drawn),0
C/C(=N/Nc1ccc(C(=O)O)cc1)c1ccc(O)c(O)c1O,4
SMILES,Insulin prom act
Fc1ccc(Cc2nnc(-c3cccs3)o2)cc1,-62
Cc1nnc(SCC(=O)N2CCCCCC2)n(N)c1=O,0
CSc1cccc(NC(=O)CSc2ccc(C)cc2)c1,-7
COc1ccc(/C=C(\C#N)C(=O)Nc2cc(S(=O)(=O)N3CCCCC3)ccc2N2CCCCC2)cc1,10
CCCn1ncc([C@@H]2C[C@H]3CN(Cc4cccc(Cl)c4)C(=O)[C@]34CCCN24)c1C,133
O=C(Cc1ccccc1)NCC1CCCO1 (stereo not drawn),3
N#CCC(=O)c1sccc1-n1cccc1,-7
COCc1ccc(CN2CCc3c([nH]c4ccccc34)C2C(C)(C)C)o1 (stereo not drawn),231*
CC(C)(C)NC(=O)C(c1ccc(O)cc1)N(C(=O)CCC(=O)Nc1nccs1)c1ccc(F)cc1 (stereo not drawn),7
CCc1ccc(S(=O)(=O)/N=C2/C=C(Sc3ncn[nH]3)C(=O)c3ccccc32)cc1,169
O=C1c2ccccc2-c2onc3ccc(Oc4ccccc4)c1c23,400*
CCC(CC)C(=O)OCC(=O)Nc1cc(OC)c([N+](=O)[O-])cc1C,-64
COc1ccc(C2CC(=O)N(CCCN(C)CCc3ccc(OC)c(OC)c3)C2)cc1 (stereo not drawn),-7
CC(=O)c1ccc(N2CCN(C(=O)CCCn3c(=S)[nH]c4cc5c(cc4c3=O)OCO5)CC2)cc1,136*
O=C(N/N=C\c1cccc(OC(=O)c2ccco2)c1)c1ccc2c(c1)OCO2,4
COc1cc2c(cc1OC)C(C(=O)Nc1ccccc1N1CCN(C)CC1)C1c3ccccc3CCN1C2=O (stereo not drawn),355*
Cn1c(=O)c2c(SCCN3CCOCC3)nc(C3CCCC3)nc2n(C)c1=O,-9
Cc1ccc(SCCC(=O)NCCSCc2ccccc2C)cc1,7
O=c1cc(NCCc2ccccc2)c2ccccc2o1,133
O=c1oc2ccc(Br)cc2cc1S(=O)(=O)c1ccc(F)cc1,8
CCOc1ccc(C(=O)Nc2cc(NC(=O)c3ccc(OCC)c(Cl)c3)cc(C(=O)O)c2)cc1Cl,-6
Nc1c(C(=O)Nc2nc3ccccc3s2)sc2nc(-c3cccs3)ccc12,196*
CCCC(=O)Nc1ccc(Br)c(Cl)c1,443*
COc1ccc(N2CC(C(=O)OC(C)C(=O)c3ccccc3)CC2=O)cc1 (stereo not drawn),-7
CCOC(=O)N1CCN(C(=O)C2CCN(S(=O)(=O)N3CCCC3)CC2)CC1,0
CCN(CC(=O)Nc1cc(Cl)ccc1C)c1ncnc2sc(C)c(C)c12,0
CCN(CC)c1ccc(/C=N/NC(=O)c2ccco2)cc1,0
CCn1c(SCC(=O)Nc2ccccc2)nnc1-c1ccc(S(=O)(=O)N2CCOCC2)cc1,-3
COc1ccc(-c2nc(CN(CC3CCC(=O)N3)C(C)C)c(C)o2)c(C)c1C (stereo not drawn),8
CC(C)CCNC(=O)NC(=O)COC(=O)C1=COCCO1,-78
